The values below come from ChEMBL document CHEMBL4433227, “Enhancing the ligand efficiency of anti-HIV compounds targeting frameshift-stimulating RNA” (Bioorg Med Chem, 2019).

Data set [1] in a line: (§1) Competitive binding affinity to HIV-1 FSS RNA assessed as dissociation constant in presence of bulk yeast tRNA by SPR assay. More on the design: species or system Human immunodeficiency virus 1. Background: SPR reads the build-up and loss of mass on a sensor chip optically.
Data set [2] concerns Human immunodeficiency virus 1. Kind of data set: Binding affinity to HIV-1 FSS RNA assessed as association rate constant by SPR assay. In short, it runs like this: (§2)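 Compounds injected in HBS at 80 μL/min for 1 min, at least two injections per concentration. Each curve fit to a 1:1 Langmuir model, using the two lowest fittable concentrations. Kinetic constants averaged.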

The subject of data set [3] is Human immunodeficiency virus 1. Kind of data set: Binding affinity to HIV-1 FSS RNA assessed as dissociation rate constant by SPR assay. In short, it runs like this:
as §2

The nature of data set [4]: Binding affinity to HIV-1 FSS RNA assessed as dissociation constant by SPR assay. The arrangement: species or system Human immunodeficiency virus 1. A digest of the protocol: as §2
The test system of data set [5] is Human immunodeficiency virus 1. As to the kind of experiment: Antiviral activity against HIV1 3B infected in human MT2 cells assessed as reduction in p24 Gag protein production at 25 uM on day 6 post infection by ELISA relative to control. The arrangement: scale not given: the % may be the effect or the level left. Format: functional. (In an ELISA, binding on a coated surface is turned into a signal by an enzyme label.)

Data set [6] has as its system Human immunodeficiency virus. As to the kind of experiment: Binding affinity to HIV frameshift-stimulating RNA assessed as upregulation of HIV p160 Gag-pol protein expression by Western blot analysis. For orientation: A western blot detects proteins with antibodies after separation by electrophoresis.
Data set [7] deals with Human immunodeficiency virus. Kind of data set: Antiviral activity against pseudotyped HIV assessed as reduction in viral production. Format: functional, organism-based.
In data set [8] the test system is Human immunodeficiency virus. As to the kind of experiment: Antiviral activity against pseudotyped HIV assessed as reduction in viral infectivity. Format: functional, organism-based.
Data set [9] in a line: Cytotoxicity against human HEK293FT cells assessed as reduction in viability at < 40 uM after 24 hrs by WST1 assay. Format: cell-based. A digest of the protocol: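 HEK293FT cells, 2.5×10^4/well in triplicate, grown in DMEM with 10% FBS and 1% pen-strep at 37 °C. After 4 h adherence, compound dilutions added for 24 h. WST-1 then added for 1 h and the signal read on a plate reader. Mitochondrial activity taken as the metabolic read-out.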

In data set [10] the test system is Human immunodeficiency virus 1. Kind of data set: Binding affinity to HIV-1 FSS RNA at 2 uM dialyzed up to 36 hrs by HPLC analysis. A digest of the protocol: (§3)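 RNAs refolded at 2.5 μM in PBS with 1 mM EDTA (25 °C, 90 °C, then 27 °C). Tubes (3500 MWCO) held 200 μL of RNA, in duplicate, with an RNA-free control tube. Dialysis against 2.0 μM compound in PBS for 36 h. Compound concentration inside the tubes measured by HPLC.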

The species entered for data set [11] is Homo sapiens. Kind of data set: Binding affinity to human IRF5 RNA at 2 uM dialyzed up to 36 hrs by HPLC analysis. In short, it runs like this:
as §3

The species entered for data set [12] is Homo sapiens. Kind of data set: Binding affinity to human BDNF RNA at 2 uM dialyzed up to 36 hrs by HPLC analysis. A digest of the protocol: as §3
Data set [13] relates to Human immunodeficiency virus 1. Kind of data set: Antiviral activity against HIV1 3B infected in human MT2 cells assessed as reduction in p24 Gag protein production on day 6 post infection by ELISA. Particulars: Human immunodeficiency virus 1, 3B, MT2, 144 h. Format: functional, organism-based.
Data set [14] concerns Human immunodeficiency virus 1. Kind of data set: Antiviral activity against patient derived multidrug resistant HIV1 AD.MDR01. Format: functional, organism-based.
Data set [15] concerns Human immunodeficiency virus 1. As to the kind of experiment: Antiviral activity against HIV1 3B. Format: functional, organism-based.
Data set [16] deals with Human immunodeficiency virus 1. The description is as §1.

SMILES strings stand for the structures. Calls of active or inactive are those of the source. No cut-off for these calls is given here.

For the molecule `CCc1nc2ccccc2cc1C(=O)N(C)[C@@H](CCn1cc(C[C@@H](C(=O)N2C[C@H](O)C[C@H]2C(=O)N(C)[C@@H](Cc2ccccc2)C(=O)NCCCN)N(C)C(=O)c2cc3ccccc3nc2CC)nn1)C(=O)N1C[C@H](O)C[C@H]1C(=O)N(C)[C@@H](Cc1ccccc1)C(=O)NCCCN`, the Kd (as a rule, the concentration at which binding is half-saturated) came to 441 nM in data set [1] and 583 nM in [4]. For the same molecule, the Ka in [2] turned out to be 1.49 ×10⁴ /M.s. The Kdiss in [3] was 6.8 ×10⁻³ /s. Further, the Activity in data set [5] amounted to 63%.
In the case of `CCc1nc2cc3ccccc3cc2cc1C(=O)N[C@@H](C/C=C\C[C@H](NC(=O)c1cc2cc3ccccc3cc2nc1CC)C(=O)N1CCC[C@H]1C(=O)N[C@@H](Cc1ccccc1)C(=O)NCCCN)C(=O)N1CCC[C@H]1C(=O)N[C@@H](Cc1ccccc1)C(=O)NCCCN`, the Activity entry in data set [6] was “Dose-dependent effect”. In addition, the Kd in [4] is 102 nM. In addition, the result in data set [7] and in data set [8] was Active.
On to `CCc1nc2ccccc2cc1C(=O)N(C)[C@@H](CCn1cc(C[C@@H](C(=O)N2CCC[C@H]2C(=O)N(C)[C@@H](Cc2ccccc2)C(=O)NCCCN)N(C)C(=O)c2cc3ccccc3nc2CC)nn1)C(=O)N1CCC[C@H]1C(=O)N(C)[C@@H](Cc1ccccc1)C(=O)NCCCN`, for which the Kd in data set [1] was 132 nM; in [4], 497 nM. For the same molecule, the Ka in data set [2] was determined as 6.49 ×10⁴ /M.s. For the same molecule, the Kdiss in data set [3] worked out at 2.37 ×10⁻² /s. Further, the Activity entry in data set [9] was “Toxic”; in data set [5], 63%.
Take `CN(C(=O)c1cnc2ccccc2c1)[C@@H](CCn1cc(C[C@@H](C(=O)N2C[C@H](O)C[C@H]2C(=O)N(C)[C@@H](Cc2ccccc2)C(=O)NCCCN)N(C)C(=O)c2cnc3ccccc3c2)nn1)C(=O)N1C[C@H](O)C[C@H]1C(=O)N(C)[C@@H](Cc1ccccc1)C(=O)NCCCN`: the Kd was found to be 183 nM in data set [1] and 110 nM in data set [4]. For the same molecule, the Ka in data set [2] was 6.74 ×10⁴ /M.s. Also, the Kdiss in data set [3] turned out to be 5.42 ×10⁻³ /s. The Activity in [5] is on record as 63%.
On to `CN(C(=O)c1cnc2ccccc2c1)[C@@H](CCn1cc(C[C@@H](C(=O)N2CCC[C@H]2C(=O)N(C)[C@@H](Cc2ccccc2)C(=O)NCCCN)N(C)C(=O)c2cnc3ccccc3c2)nn1)C(=O)N1CCC[C@H]1C(=O)N(C)[C@@H](Cc1ccccc1)C(=O)NCCCN`, for which the outcome (in [10]; in the data set filed under Homo sapiens [11]; in the data set filed under Homo sapiens [12]) was Active. For the same molecule, the Kd in data set [1] turned out to be 124 nM; in data set [4] it was 62.2 nM. The Ka in data set [2] turned out to be 5.66 ×10⁴ /M.s. Further, in data set [3], the Kdiss amounted to 2.26 ×10⁻³ /s. Moreover, the Activity in [5] is listed as 63%.
As for `CN(C(=O)c1cnc2ccccc2c1)[C@@H](CCn1cc(C[C@@H](C(=O)N2C[C@H](O)C[C@H]2C(=O)N(C)[C@@H](Cc2ccccc2)C(N)=O)N(C)C(=O)c2cnc3ccccc3c2)nn1)C(=O)N1C[C@H](O)C[C@H]1C(=O)N(C)[C@@H](Cc1ccccc1)C(N)=O`, the Ka in data set [2] was 4.09 ×10³ /M.s. Moreover, in data set [3], the Kdiss came out at 5.41 ×10⁻³ /s. In addition, the Kd in data set [4] was 1470 nM.
Consider `CCc1nc2cc3ccccc3cc2cc1C(=O)N(C)[C@@H](CCn1cc(C[C@@H](C(=O)N2CCC[C@H]2C(=O)N(C)[C@@H](Cc2ccccc2)C(=O)NCCCN)N(C)C(=O)c2cc3cc4ccccc4cc3nc2CC)nn1)C(=O)N1CCC[C@H]1C(=O)N(C)[C@@H](Cc1ccccc1)C(=O)NCCCN`, for which, in [6], the Activity result is “Dose-dependent effect”. Further, the Kd in [1] was determined as 130 nM; in data set [4], 16 nM. Besides, the Ka in data set [2] is 1.9 ×10⁵ /M.s. For the same molecule, the Kdiss in data set [3] was 3 ×10⁻³ /s. Besides, the IC50 (in general, the concentration that gives 50% inhibition) in [13] was 4.86 µM. Also, the outcome in data set [14], in data set [7], in data set [8] and in data set [15] was Active.
Regarding `NC[C@@H]1O[C@H](O[C@H]2[C@@H](O)[C@H](O[C@@H]3[C@@H](O)[C@H](N)C[C@H](N)[C@H]3O[C@H]3O[C@H](CN)[C@@H](O)[C@H](O)[C@H]3N)O[C@@H]2CO)[C@H](N)[C@@H](O)[C@@H]1O` [FRAMYCETIN], the result in data set [16] was inactive. Further, the Kd in data set [4] is 779000 nM.
As to `CCc1nc2ccccc2cc1C(=O)N(C)[C@@H](CCn1cc(C[C@@H](C(=O)N2CCC[C@H]2C(=O)N(C)[C@@H](Cc2ccccc2)C(N)=O)N(C)C(=O)c2cc3ccccc3nc2CC)nn1)C(=O)N1CCC[C@H]1C(=O)N(C)[C@@H](Cc1ccccc1)C(N)=O`, the figures for the Kd in data set [1] and in data set [4] were 16800 nM and 19300 nM, respectively. The Ka in data set [2] is 1.69 ×10³ /M.s. The Kdiss in data set [3] was found to be 2.07 ×10⁻² /s.
